Test [1] can be described thus: S. cerevisiae growth inhibition in permissive medium (OD615), pilot counter-assay for S. cerevisiae lifespan shortening project, permissive growth control (AID 705;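 active = growth inhibition above 25% in both replicates, a cutoff set 3 SD above the mean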). Conditions: OD615, 24 h, at 10 µM, stronger effect = higher value. The method, boiled down: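 Material: engineered DeaD yeast; compound dosing: one dose 10 µM, DMSO 0.25% final; measure: yeast growth inhibition indicated by reduced 24 h OD615; detection: OD615 turbidity read; incubation: cells pre-grown 4 h, then 24 h compound exposure, 30 °C humidified; medium: permissive synthetic complete medium with raffinose and galactose carbon sources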

Test [2] in a line: S. cerevisiae growth inhibition in restrictive medium, OD615, pilot screen, restrictive growth control, yeast lifespan reduction project (AID 706;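 active = growth inhibition above a set limit, 3 SD over mean compound inhibition, in both replicates, cut at about 43% in these data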;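 note: modified DeaD lifespan yeast strain shifted to restrictive glucose medium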). Conditions: OD615, 48 h, at 10 µM, stronger effect = higher value. The method, boiled down:
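material = engineered S. cerevisiae DeaD strain | medium = glucose-based CSMM-D restrictive medium | times = 4 h pre-incubation, 48 h exposure at 30 °C | technique = OD615 absorbance reading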

Test [3] is described as follows: doxorubicin toxicity protection in MRP-1 cells – H69AR cells, CellTiter-Glo, duplicate, MRP-1 activator project, pilot screen (AID 807;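 active = viability increase at or above a cutoff of the median across tested compounds plus 3 SD, cut at about 8.5% in these data, passing the limit was not always enough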;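 note: compound pretreatment 18-22 h then 72 h combined with doxorubicin; 0% = doxorubicin alone and 100% = vehicle without doxorubicin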). Conditions: H69AR viability with doxorubicin, CellTiter-Glo luminescence; at 10 µM; stronger effect = higher value. Background: ATP-based viability assays read luminescence as a measure of living cells.
Test [4] is described as follows: viability of HCT116 without oncogenic beta-catenin – human colon tumor cells, pilot screen (AID 823;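 active = cell viability at or below a set limit in both duplicate runs, the limit being the all-compound median minus 4 SD, cut at about 23% in these data, passing the limit was not always enough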;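 note: 0% = wells killed by 20 µM Hyamine and 100% = untreated DMSO cell wells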). Conditions: HCT116 beta-catenin knockout viability, CellTiter-Glo, 60 h; at 10 µM; stronger effect = lower value.
Test [5] is described as follows: viability of PTEN-null HCT116 cells – cell-based, HCT116 clonal line, CellTiter-Glo, pilot screen (AID 824;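 active = viability at or below 27.92% in each of two runs, the all-compound median minus 4 SD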;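 note: 0% = 20 µM Hyamine control and 100% = vehicle cell control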). The following applies: HCT116 PTEN-deleted viability, 60 h, at 10 µM, stronger effect = lower value.
A short description of test [6]: RAM pathway blockade in budding yeast – dse1pr::URA3 reporter, 5-FOA selection, pilot screen (AID 869;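 active = inhibition over a set limit, the all-compound mean plus 3 SD, in both replicate runs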;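 note: 0% = DMSO wells with no growth and 100% = 10 µM 1-NA-PP1 with full growth; RAM network block rescues cells from 5-FOA so hits raise OD615 growth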). The following applies: S. cerevisiae dse1pr::URA3 5-FOA growth, OD615, 2 d; at 10 µM; stronger effect = higher value; strain carries analog-sensitive mutant Cbk1 kinase.
Test [7] can be described thus: RAM signaling pathway blockade in yeast – S. cerevisiae, Pdr1DBD-CYC8 efflux-inhibited sensitized strain, primary screen (AID 1298).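 Note: 0% = DMSO untreated cells without growth and 100% = 10 µM 1-NA-PP1 full growth; higher means more yeast growth rescued from 5-FOA killing.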 The following applies: S. cerevisiae cbk1-as DSE1-URA3 strain, 5-FOA growth OD615, 2 d; at 50 µM; stronger effect = higher value.

A number with no mark means an inactive call. Results filed as inconclusive are left out. Active and inactive are the calls of the source.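 Rule for the calls, unless noted: active = RAM network inhibition above 8.4% in each of two replicates, 3 SD over the compound average; inconclusive = above 8.4% inhibition in only one replicate; inactive = 8.4% inhibition or less in each replicate.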

One may read the viability as a read-out of living cells in per cent, often relative to untreated cells. One may read the inhibition as the change of the read-out against control, counted positive when it falls. With `CNC(=O)C1CC(=O)N(c2ccc(C)cc2)C1` (stereo unspecified), the growth inhibition in test [1] is -11.6%; in test [2], -11.4%. Moreover, the viability increase in test [3] is 0.85%. Further, the viability in test [4] was 98.5%; in test [5], 102%. For the same molecule, in test [6], the inhibition is 0.395%. For the same molecule, in test [7], the RAM network inhibition was 2.24%.

Take `Cc1ccc(CC2CC(=O)N(c3cc(C)on3)C2=O)cc1` (stereo unspecified): the growth inhibition in test [1] is -17.8%; in test [2] it was -19.9%. In addition, the viability increase in test [3] was 0.79%. Besides, the viability is 100% in test [4] and 94% in test [5]. In test [6], the inhibition was 1.73%. In addition, in test [7], the RAM network inhibition was -0.79%.

With `Cc1noc(C(=O)Nc2c(C)nn(Cc3ccccc3)c2C)c1Cl`, the growth inhibition was -7.73% in test [1] and 7.98% in test [2]. Further, the viability increase in test [3] is 0.04%. The viability in test [4] is 93.1%; in test [5], 88.7%. Moreover, the inhibition in test [6] is 2.25%. In addition, the RAM network inhibition in test [7] was 3.63%.

On to `CC(=O)C1=C(O)C(=O)N(CC(=O)O)C1c1ccccc1Cl` (stereo unspecified), for which the results for the growth inhibition in test [1] and in test [2] were 0.915% and 9.59%, respectively. Besides, the viability increase in test [3] is -0.3%. Further, the viability in test [4] and in test [5] was 104% each time. Moreover, the inhibition in test [6] is 2.28%. The RAM network inhibition in test [7] is 2.43%.

As to `O=C1CC(c2ccco2)CC2=C1C1c3ccccc3C(=O)N1c1ccccc1N2` (stereo unspecified), the growth inhibition in test [1] was -9.63%; in test [2], -5.43%. For the same molecule, the viability increase in test [3] was 3.98%. Besides, the figures for the viability in test [4] and in test [5] were 7.74% (active) and 7.59% (active), respectively. In test [6], the inhibition is 1.36%. Moreover, the RAM network inhibition in test [7] is 4.2%.

For `CC(CCc1ccccc1)NC(=O)CSc1nccc(=O)[nH]1` (stereo unspecified), the results for the growth inhibition in test [1] and in test [2] were -20.5% and -6.91%, respectively. In test [3], the viability increase is -0.56%. The results for the viability in test [4] and in test [5] were 94.2% and 94.5%, respectively. Besides, the inhibition in test [6] is 1.06%. Besides, in test [7], the RAM network inhibition was 2.7%.

In the case of `CCC(=O)c1ccc(OCC(O)CN2C(=O)NC(C)(C)C2=O)cc1` (stereo unspecified), the growth inhibition in test [1] is -3.58%; in test [2], -3.1%. Further, the viability increase in test [3] was -0.53%. The viability was 100% in test [4] and 92.8% in test [5]. The inhibition in test [6] is 1.6%. Also, the RAM network inhibition in test [7] is 1.09%.

Regarding `COc1ccccc1N1CCN(C(=O)CCCCn2c(=O)[nH]c3ccsc3c2=O)CC1`, the growth inhibition in test [1] was -4.33%; in test [2] it was 7.52%. For the same molecule, the viability increase in test [3] was -2.84%. In addition, the values for the viability in test [4] and in test [5] were 94% and 88.5%, respectively. In test [6], the inhibition is 2.13%. In addition, in test [7], the RAM network inhibition is 5.16%.

`Cn1c(=O)c2c(SCC(=O)c3ccccc3)nc(C3CC3)nc2n(C)c1=O`: the growth inhibition is 13.4% in test [1] and 7.46% in test [2]. In test [3], the viability increase was -2.05%. The viability in test [4] was 76.8%; in test [5], 77.8%. Moreover, the inhibition in test [6] is 1.17%. The RAM network inhibition in test [7] was -1.03%.

With `CCSCCOC(=O)C1=C(C)N(C)C(=O)NC1c1cc(OC)ccc1OC` (stereo unspecified), the growth inhibition in test [1] is 0.26%; in test [2], -2.77%. Besides, the viability increase in test [3] was 1.05%. For the same molecule, the viability was 94.2% in test [4] and 93.8% in test [5]. Moreover, the inhibition in test [6] was 0.645%. Further, the RAM network inhibition in test [7] was 2.69%.

As to `COC(=O)c1ccc(OC(=O)c2nn(C)cc2Cl)c(OC)c1`, the growth inhibition was -0.14% in test [1] and 10.2% in test [2]. Moreover, in test [3], the viability increase was -5.78%. Besides, the viability in test [4] is 101%; in test [5], 95.5%. Further, the inhibition in test [6] is -0.22%. The RAM network inhibition in test [7] is -0.57%.

In the case of `CN1CCN(S(=O)(=O)c2cccc(S(=O)(=O)c3ccc(Cl)c(Cl)c3)c2)CC1`, the growth inhibition was -1.71% in test [1] and -7.33% in test [2]. For the same molecule, the viability increase in test [3] was -2.58%. Moreover, the viability is 91.1% in test [4] and 83.7% in test [5]. The inhibition in test [6] was 0.59%. For the same molecule, in test [7], the RAM network inhibition is 4.5%.

As to `COc1nc(Nc2ccc(C(C)=O)cc2)nc(OC)n1`, the growth inhibition is 0.42% in test [1] and -4.17% in test [2]. Moreover, in test [3], the viability increase is -4.04%. Also, the viability in test [4] was 99.5%; in test [5] it was 97.9%. The inhibition in test [6] was 1.75%. In addition, the RAM network inhibition in test [7] is 6.28%.

`Cc1ccc(-c2cc3c(nn2)-c2ccccc2C3=O)cc1`: the growth inhibition in test [1] is -17%; in test [2], -5.93%. Further, the viability increase in test [3] was -6.54%. The results for the viability in test [4] and in test [5] were 53.4% and 49.6%, respectively. Besides, the inhibition in test [6] was 4.56%. In addition, in test [7], the RAM network inhibition was 7.67%.

In the case of `CCN1C(=O)NC2C1N(S(C)(=O)=O)CCN2S(C)(=O)=O` (stereo unspecified), the growth inhibition is -1.72% in test [1] and 2.34% in test [2]. The viability increase in test [3] was -0.57%. The viability is 108% in test [4] and 92.1% in test [5]. The inhibition in test [6] is 1.29%. Also, the RAM network inhibition in test [7] is 4.02%.

On to `O=C(CC1SC(=Nc2ccccc2)N(CCCCO)C1=O)NCc1ccccc1` (stereo unspecified), for which the growth inhibition in test [1] was -5.1%; in test [2] it was -5.89%. Besides, the viability increase in test [3] is -2.74%. Moreover, the viability in test [4] was 89.5%; in test [5] it was 86.4%. In addition, the inhibition in test [6] was 0.065%. Further, the RAM network inhibition in test [7] was 5.21%.

As for `CCOC(=O)c1ccc(NCn2c(=O)oc3ccccc32)cc1`, the growth inhibition was -8.51% in test [1] and -15.7% in test [2]. Moreover, the viability increase in test [3] was -4.09%. The values for the viability in test [4] and in test [5] were 88.5% and 87.6%, respectively. In addition, in test [6], the inhibition is -0.385%. The RAM network inhibition in test [7] was -0.1%.

`CCCc1cc(C(=O)Nc2cccc(C(C)=O)c2)no1`: the growth inhibition was -4.86% in test [1] and 1.98% in test [2]. Moreover, the viability increase in test [3] was 0.44%. Moreover, the viability in test [4] is 104%; in test [5] it was 92.3%. The inhibition in test [6] is 1.75%. In addition, in test [7], the RAM network inhibition was 2.91%.

These data come from PubChem BioAssay.
